{"source": "paper PMC4401146", "about": "(Journal of Cellular and Molecular Medicine, 2008)", "format_in_all_cases": "biochemical", "key": {"PMCA1": {"molecular_target": "T1, PMCA1 (Oryctolagus cuniculus, UniProt Q00804)", "T1 sequence (Q00804 1-1220)": "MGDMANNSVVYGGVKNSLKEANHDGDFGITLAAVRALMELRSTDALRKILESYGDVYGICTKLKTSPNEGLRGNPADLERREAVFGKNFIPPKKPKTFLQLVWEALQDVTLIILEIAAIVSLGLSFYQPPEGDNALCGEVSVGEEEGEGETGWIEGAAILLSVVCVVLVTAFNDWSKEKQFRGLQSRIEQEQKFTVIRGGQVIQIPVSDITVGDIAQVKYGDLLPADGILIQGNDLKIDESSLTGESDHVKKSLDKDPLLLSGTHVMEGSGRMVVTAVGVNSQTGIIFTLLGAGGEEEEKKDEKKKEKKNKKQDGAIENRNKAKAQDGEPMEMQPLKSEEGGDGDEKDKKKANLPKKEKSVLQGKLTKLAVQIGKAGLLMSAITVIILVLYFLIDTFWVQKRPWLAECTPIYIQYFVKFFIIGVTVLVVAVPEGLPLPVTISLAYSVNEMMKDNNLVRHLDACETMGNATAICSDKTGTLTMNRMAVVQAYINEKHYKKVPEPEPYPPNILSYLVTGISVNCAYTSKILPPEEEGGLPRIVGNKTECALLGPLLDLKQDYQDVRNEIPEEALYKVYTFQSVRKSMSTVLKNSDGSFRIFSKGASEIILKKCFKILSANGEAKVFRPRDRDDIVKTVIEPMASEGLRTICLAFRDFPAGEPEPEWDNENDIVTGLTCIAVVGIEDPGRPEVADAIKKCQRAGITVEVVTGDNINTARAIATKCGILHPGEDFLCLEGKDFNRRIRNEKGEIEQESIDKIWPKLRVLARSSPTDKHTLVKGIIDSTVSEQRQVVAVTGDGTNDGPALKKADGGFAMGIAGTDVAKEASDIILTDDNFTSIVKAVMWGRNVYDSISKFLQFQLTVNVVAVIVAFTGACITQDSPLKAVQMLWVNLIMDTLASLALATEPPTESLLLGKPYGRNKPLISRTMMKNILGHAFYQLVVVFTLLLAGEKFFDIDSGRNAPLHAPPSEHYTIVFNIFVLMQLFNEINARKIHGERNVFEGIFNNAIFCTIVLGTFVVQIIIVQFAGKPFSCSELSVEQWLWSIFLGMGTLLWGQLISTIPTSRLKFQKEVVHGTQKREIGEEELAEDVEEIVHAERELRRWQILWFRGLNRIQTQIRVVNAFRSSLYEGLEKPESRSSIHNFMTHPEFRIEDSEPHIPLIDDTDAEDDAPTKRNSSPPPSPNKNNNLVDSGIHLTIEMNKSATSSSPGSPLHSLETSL", "test": "Ca2+-Mg2+-ATPase of rabbit duodenal mucosal PM rich fraction", "how_it_was_run": "(§1)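 Sources: a plasma membrane-enriched fraction from rabbit duodenal mucosa, rich in PMCA1 with little PMCA4, and microsomes from baculovirus-infected Sf9 cells expressing PMCA2 or PMCA3. Activity was followed by NADH loss in a coupled assay at 37°C: basal Mg2+-ATPase, then CaCl2 added, difference taken. Each day's mean control activity was 100%. Ki was fitted by non-linear regression; 3–4 measurements over 2–4 days.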"}, "PMCA4": {"molecular_target": "PMCA4 (Homo sapiens, UniProt P23634)", "test": "PMCA Ca2+-Mg2+-ATPase in human erythrocyte ghosts, coupled enzyme assay", "how_it_was_run": "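Human erythrocyte leaky ghosts were EDTA-washed to strip calmodulin; 0.2–0.4 mg protein per assay. Pyruvate kinase–LDH coupled NADH assay at 37°C in 30 mM imidazole-HCl pH 7.0 with 0.1 mM ouabain, 6 mM MgCl2, 0.5 mM ATP, 0.5 mM EGTA and 4 μg/ml calmodulin. Basal Mg2+-ATPase was subtracted from activity after CaCl2 addition. Ki came from a non-linear fit, saturating substrates; 3–4 measurements over 2–4 days.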"}, "PMCA2": {"molecular_target": "T2, PMCA2 (Homo sapiens, UniProt Q01814)", "T2 sequence (Q01814 1-1243)": "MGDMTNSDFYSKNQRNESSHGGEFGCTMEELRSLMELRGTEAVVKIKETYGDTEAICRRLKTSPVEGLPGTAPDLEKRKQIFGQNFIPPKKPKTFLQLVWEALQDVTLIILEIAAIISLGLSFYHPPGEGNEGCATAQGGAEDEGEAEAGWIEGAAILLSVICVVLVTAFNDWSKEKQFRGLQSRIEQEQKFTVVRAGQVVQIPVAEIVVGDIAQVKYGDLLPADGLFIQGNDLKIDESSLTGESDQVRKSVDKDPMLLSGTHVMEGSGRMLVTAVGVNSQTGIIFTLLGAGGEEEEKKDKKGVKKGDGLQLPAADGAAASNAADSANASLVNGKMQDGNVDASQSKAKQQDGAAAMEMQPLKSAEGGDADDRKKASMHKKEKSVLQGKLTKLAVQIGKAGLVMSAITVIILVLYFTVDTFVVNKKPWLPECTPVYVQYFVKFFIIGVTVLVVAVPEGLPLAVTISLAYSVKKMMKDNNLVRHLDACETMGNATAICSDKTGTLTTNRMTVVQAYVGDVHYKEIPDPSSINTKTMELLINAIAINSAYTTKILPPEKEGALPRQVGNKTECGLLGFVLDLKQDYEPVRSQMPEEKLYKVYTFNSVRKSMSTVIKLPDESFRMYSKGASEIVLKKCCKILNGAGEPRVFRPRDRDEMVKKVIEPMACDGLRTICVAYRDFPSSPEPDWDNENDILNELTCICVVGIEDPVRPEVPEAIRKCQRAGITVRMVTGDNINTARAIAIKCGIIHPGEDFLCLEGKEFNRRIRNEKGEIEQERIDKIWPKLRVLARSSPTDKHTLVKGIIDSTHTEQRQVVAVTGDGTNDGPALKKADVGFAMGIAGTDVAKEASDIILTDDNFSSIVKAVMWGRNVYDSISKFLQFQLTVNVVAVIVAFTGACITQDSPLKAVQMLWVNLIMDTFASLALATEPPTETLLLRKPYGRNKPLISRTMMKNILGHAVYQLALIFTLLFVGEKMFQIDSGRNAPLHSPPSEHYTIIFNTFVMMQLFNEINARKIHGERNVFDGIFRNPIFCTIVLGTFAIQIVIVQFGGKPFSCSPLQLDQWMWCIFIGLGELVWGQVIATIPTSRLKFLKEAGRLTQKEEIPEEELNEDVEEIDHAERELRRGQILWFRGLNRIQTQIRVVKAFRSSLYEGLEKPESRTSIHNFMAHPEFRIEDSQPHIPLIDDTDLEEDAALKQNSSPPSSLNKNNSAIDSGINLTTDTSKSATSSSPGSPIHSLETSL", "test": "Ca2+-Mg2+-ATPase of microsomes from overexpressing insect cells sf9", "how_it_was_run": "as §1"}, "PMCA3": {"molecular_target": "T3, PMCA3 (Homo sapiens, UniProt Q16720)", "T3 sequence (Q16720 1-1220)": "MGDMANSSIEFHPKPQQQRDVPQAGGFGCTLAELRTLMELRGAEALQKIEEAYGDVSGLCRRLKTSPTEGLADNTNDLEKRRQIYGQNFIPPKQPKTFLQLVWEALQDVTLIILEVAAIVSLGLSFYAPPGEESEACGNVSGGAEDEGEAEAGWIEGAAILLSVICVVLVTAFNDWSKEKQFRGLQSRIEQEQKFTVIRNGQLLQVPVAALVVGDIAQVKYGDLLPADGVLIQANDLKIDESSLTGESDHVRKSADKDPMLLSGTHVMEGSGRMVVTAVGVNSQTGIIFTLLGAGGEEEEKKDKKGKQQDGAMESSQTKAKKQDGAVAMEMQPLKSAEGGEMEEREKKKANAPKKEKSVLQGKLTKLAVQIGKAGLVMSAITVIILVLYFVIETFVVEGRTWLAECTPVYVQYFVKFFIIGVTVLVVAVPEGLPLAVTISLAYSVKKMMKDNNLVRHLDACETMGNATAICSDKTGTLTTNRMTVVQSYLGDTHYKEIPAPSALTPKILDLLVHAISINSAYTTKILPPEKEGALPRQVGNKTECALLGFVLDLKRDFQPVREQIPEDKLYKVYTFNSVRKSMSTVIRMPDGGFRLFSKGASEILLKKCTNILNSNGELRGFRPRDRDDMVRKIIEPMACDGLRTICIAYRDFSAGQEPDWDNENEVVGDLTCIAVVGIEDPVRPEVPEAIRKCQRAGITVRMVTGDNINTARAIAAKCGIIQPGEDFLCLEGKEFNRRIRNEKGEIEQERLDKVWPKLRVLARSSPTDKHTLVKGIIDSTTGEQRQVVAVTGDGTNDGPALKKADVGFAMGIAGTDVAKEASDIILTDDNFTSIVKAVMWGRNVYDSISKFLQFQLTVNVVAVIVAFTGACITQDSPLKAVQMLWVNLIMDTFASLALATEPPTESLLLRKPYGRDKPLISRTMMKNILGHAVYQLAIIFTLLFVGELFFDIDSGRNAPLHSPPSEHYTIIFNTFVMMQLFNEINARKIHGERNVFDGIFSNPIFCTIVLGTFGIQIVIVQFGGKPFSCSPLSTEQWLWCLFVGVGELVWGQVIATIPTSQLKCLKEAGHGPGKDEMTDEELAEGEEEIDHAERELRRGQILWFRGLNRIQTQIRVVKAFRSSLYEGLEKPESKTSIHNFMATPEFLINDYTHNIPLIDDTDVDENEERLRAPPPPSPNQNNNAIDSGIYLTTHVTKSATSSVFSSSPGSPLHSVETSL", "test": "Ca2+-Mg2+-ATPase of microsomes from overexpressing insect cells sf9", "how_it_was_run": "as §1"}}, "note": "No end group written: not given here."}
{"substance": "TAWSEVLDLLRRGGGSK-NH2 [caloxin 1c2]", "values": [{"measurement": "Ki", "setting": "PMCA1", "value": "21 ± 6", "unit": "µM"}, {"measurement": "Ki", "setting": "PMCA4", "value": "2.3 ± 0.3", "unit": "µM"}, {"measurement": "Ki", "setting": "PMCA2", "value": "40 ± 10", "unit": "µM"}, {"measurement": "Ki", "setting": "PMCA3", "value": "67 ± 8", "unit": "µM"}]}
